Where no end group is shown, it is not given here.
Columns and labels:
[1] = molecular target: ^8F1^9F1 (module pair of fibronectin, Fn precursor residues 516–608) (Homo sapiens, UniProt P02751); experiment: ITC, binding to ^8F1^9F1; conditions: 10 mM NaH2PO4/K2HPO4, pH 7.4, 25 °C, FnZ peptide 2.97 mM, Fn domain 0.24 mM
Summary of the method: (§1)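 Cell held GBD (proteolytic Fn fragment, dialysed into buffer) or ⁸F1⁹F1 (Pichia-expressed, Endo Hf-trimmed glycans). Syringe held uncapped synthetic test peptide at 10–20× the cell concentration. Both were degassed at 20 °C for 15 min. 2 μl preinjection, then 39 × 7 μl injections at 0.5 μl/s, 307 rpm, 360 s spacing. Averaged heats from a separate peptide-into-buffer run were subtracted; one-site binding fit.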

[2] = molecular target: GBD (gelatin-binding domain of fibronectin) (Homo sapiens, UniProt P02751); experiment: ITC, binding to GBD
Sequence of GBD (gelatin-binding domain of fibronectin) (P02751 308-608 limits assumed): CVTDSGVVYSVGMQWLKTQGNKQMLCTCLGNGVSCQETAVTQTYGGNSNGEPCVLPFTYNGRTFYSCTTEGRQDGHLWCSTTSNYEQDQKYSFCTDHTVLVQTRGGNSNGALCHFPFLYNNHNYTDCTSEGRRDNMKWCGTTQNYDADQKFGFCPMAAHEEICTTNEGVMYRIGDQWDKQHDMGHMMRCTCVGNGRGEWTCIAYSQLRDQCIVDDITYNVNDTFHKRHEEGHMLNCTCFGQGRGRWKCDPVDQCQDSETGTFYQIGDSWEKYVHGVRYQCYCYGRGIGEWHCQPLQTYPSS
Summary of the method: as §1

[3] = molecular target: gelatin-binding domain (GBD) of fibronectin, proteolytic fragment (human); experiment: ITC
[4] = molecular target: recombinant fibronectin 100-kDa N-terminal fragment (human); experiment: ITC
[5] = ITC, 10 mM NaH2PO4/K2HPO4, pH 7.4, 25 °C, FnZ peptide 0.11 mM, Fn domain 0.01 mM

Sequence of ^8F1^9F1 (module pair of fibronectin, Fn precursor residues 516–608) (P02751 516-608): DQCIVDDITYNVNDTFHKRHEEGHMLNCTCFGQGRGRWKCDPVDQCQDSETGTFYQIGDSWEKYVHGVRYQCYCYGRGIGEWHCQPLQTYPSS

Molecule: RNPHLMGIGGGLAGESGETTPK [FnZ peptide]
- ΔH [1]: -29.8 kcal/mol
- ΔS [1]: −77.2 cal/mol K^−1
- Kd [2]: 540 ± 40 nM
- ΔH [2, 5]: -17.7 kcal/mol
- ΔS [2, 5]: −30.8 cal/mol K^−1

B1: FnZ synthetic peptide, residues 370-391 (peptide)
peptide: H-RNPHLMGIGGGLAGESGETTPK-OH
- Kd [3]: 540 nM
- dH [3]: -17.7 kcal/mol

B2: FnZ(370-428), recombinant fragment of the fibronectin-binding protein FnZ from S. zooepidemicus (domain or fragment)
chain: GPLGSRNPHLMGIGGGLAGESGETTPKPGQTGGQGPVIETTEDTQKGMSGQSGGTIESENTKKP
- Kd [4]: 0.8 nM
- dH [4]: -54.6 kcal/mol
- stoichiometry N [4]: 1.06

From paper PMC2978626 (The Journal of Biological Chemistry, 2010)
